This is an account of results in ChEMBL document CHEMBL3994628, “Coumarin derivatives as potential antitumor agents: Growth inhibition, apoptosis induction and multidrug resistance reverting activity” (Eur J Med Chem, 2017).

Activity calls are given as the source filed them. No cut-off for these calls is given here.

Experiment [1] concerns LoVo. In words: Growth inhibition of human LoVo cells after 24 hrs by MTT assay. Type of experiment: functional, cell-based. In short, it runs like this:
(§1)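 Cells were plated at 2x10^4 cells/cm2 and grown in RPMI 1640 with 10% FBS and 2 mM glutamine at 37 °C. They were exposed for 24 h to 0.01-100 µM, diluted from a 10 mmol/L DMSO stock, in triplicate. MTT was then added at 0.2 mg/mL in PBS for 4 h and the formazan dissolved in DMSO. A540 was read and IC50 taken from the dose-response curve, mean ± SD. The ratio compares the IC50s of the two lines.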
A general note: Tetrazolium dyes change colour on reduction, which living cells bring about.

Experiment [2] can be described thus: Growth inhibition of human LoVo/DX cells after 24 hrs by MTT assay. The class given is functional, cell-based. In short, it runs like this:
as §1

Experiment [3] is filed under the species Homo sapiens. In words: Inhibition of P-gp in human LoVo/DX cells assessed as reduction in Rhodamine123 efflux at 2.5 uM preincubated for 15 mins followed by Rhodamine123 addition measured after 1 hr by flow cytometry. Type of experiment: cell-based. In short, it runs like this: (§2)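 LoVo/Dx cells at 3x10^5 cells/mL in serum-free, phenol red-free medium were preincubated at room temperature for 15 min at 2.5 or 10 µM. Rhodamine 123 was then added at 2 µM for 1 h at 37 °C in the dark. After a PBS wash, fluorescence was read by flow cytometry at 488 nm excitation and 530 nm emission. Mean control fluorescence was subtracted. Verapamil served as positive control. Data are mean ± SD of ≥3 experiments.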
(A flow cytometer gives signals particle by particle.)

For experiment [4], the species on record is Homo sapiens. Kind of experiment: Inhibition of P-gp in human LoVo/DX cells assessed as reduction in Rhodamine123 efflux at 10 uM preincubated for 15 mins followed by Rhodamine123 addition measured after 1 hr by flow cytometry. Type of experiment: cell-based. In short, it runs like this: as §2
Experiment [5] is described as follows: Selectivity ratio of IC50 for human LoVo cells to IC50 for human LoVo/DX cells. Type of experiment: functional. The method in brief:
as §1

Experiment [6] deals with LoVo. Kind of experiment: Cytostatic activity against human LoVo cells by phase contrast microscopic method. The class given is functional, cell-based. In short, it runs like this:
(§3)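 LoVo or LoVo/Dx cells were plated at 2x10^4 cells/cm2 in RPMI 1640 with 10% FBS and exposed for 24 h. Phase contrast microscopy was used to judge growth delay without cell death (cytostatic) or cell death, shown as floating cells (cytotoxic).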

Experiment [7] concerns LoVo. Kind of experiment: Cell cycle arrest in human LoVo cells assessed as accumulation at G2/M phase at 3.5 to 7 uM after 24 hrs by propidium iodide staining based flow cytometry. Type of experiment: functional.
In experiment [8] the test system is LoVo/DX. In words: Cell cycle arrest in human LoVo/DX cells assessed as accumulation at G0/G1 phase at 1.8 uM after 24 hrs by propidium iodide staining based flow cytometry. The class given is functional.
For experiment [9], the system named is LoVo/DX. Kind of experiment: Cell cycle arrest in human LoVo/DX cells assessed as accumulation at G2/M phase at 3.6 uM after 24 hrs by propidium iodide staining based flow cytometry. The class given is functional.
For experiment [10], the system named is LoVo/DX. Kind of experiment: Cytostatic activity against human LoVo/DX cells by phase contrast microscopic method. The class given is functional, cell-based. In short, it runs like this: as §3
Experiment [11] relates to LoVo. In words: Cytotoxic activity against human LoVo cells after 24 hrs by phase contrast microscopic method. The class given is functional, cell-based. In short, it runs like this:
as §3

Experiment [12] deals with LoVo/DX. Kind of experiment: Cytotoxic activity against human LoVo/DX cells after 24 hrs by phase contrast microscopic method. Type of experiment: functional, cell-based. The method in brief: as §3
Experiment [13] concerns LoVo. Kind of experiment: Induction of apoptosis in human LoVo cells assessed as caspase-activation using DEVD as substrate at cytotoxic concentration after 24 hrs by fluorimetric assay relative to control. The class given is functional. The method in brief:
(§4)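 After 24 h exposure at cytotoxic concentration, DEVD-hydrolysing caspase activity was measured fluorimetrically in cell extracts. Values are given as percentage increase over untreated control, set at 100%. Data are mean ± SD of at least three independent experiments.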

A short description of experiment [14]: Induction of apoptosis in human LoVo/DX cells assessed as caspase-activation using DEVD as substrate at cytotoxic concentration after 24 hrs by fluorimetric assay relative to sensitive LoVo cells. The class given is functional.
For experiment [15], the species on record is Homo sapiens. In words: Substrate activity at P-gp in human LoVo/DX cells assessed as ATP consumption at 10 uM after 2 hrs by ATPlite assay. The class given is cell-based. On the technique in general: Cellular ATP, detected with luciferase, serves as a proxy for viable cell number.
Experiment [16] is filed under the species Homo sapiens. In words: Inhibition of P-gp in human LoVo/DX cells assessed as reduction in Rhodamine123 efflux at 2.5 to 10 uM preincubated for 15 mins followed by Rhodamine123 addition measured after 1 hr by flow cytometry relative to verapamil. Type of experiment: cell-based. In short, it runs like this:
as §2

The nature of experiment [17]: Selectivity ratio of IC50 for human LoVo/DX cells to IC50 for human LoVo cells. The class given is functional. The method in brief: as §1
The test system of experiment [18] is LoVo. In words: Cell cycle arrest in human LoVo cells assessed as accumulation at G2/M phase after 24 hrs by propidium iodide staining based flow cytometry. The class given is functional.
Experiment [19] has as its system LoVo/DX. In words: Cell cycle arrest in human LoVo/DX cells assessed as accumulation at S phase after 24 hrs by propidium iodide staining based flow cytometry. The class given is functional.
In experiment [20] the test system is LoVo. In words: Cell cycle arrest in human LoVo cells assessed as accumulation at G0/G1 phase after 24 hrs by propidium iodide staining based flow cytometry. Type of experiment: functional.
The test system of experiment [21] is LoVo/DX. Kind of experiment: Induction of apoptosis in human LoVo/DX cells assessed as caspase-activation using DEVD as substrate at cytotoxic concentration after 24 hrs by fluorimetric assay. The class given is functional, cell-based. In short, it runs like this:
as §4

The test system of experiment [22] is LoVo/DX. In words: Cell cycle arrest in human LoVo/DX cells assessed as accumulation at G0/G1 phase after 24 hrs by propidium iodide staining based flow cytometry. The class given is functional.

Broadly, the IC50 is the point on the concentration scale where inhibition reaches its midpoint. High values mean weaker potency in that assay, low ones greater potency in that assay. Take `CC(C)=CCOc1ccc2ccc(=O)oc2c1` [7-PRENYLOXYCOUMARIN]: the figures for the concentration for half-maximal inhibition (IC50) (in the experiment on LoVo [1]; in experiment [2]) were 30 µM and 50.3 µM, respectively. Moreover, in the experiment listed under Homo sapiens [3], the “P-gp inhibition (active/not active)” value was “Active”.

On to `C/C(C#CCN1CCN(C2c3ccccc3-c3ccccc32)CC1)=C\COc1ccc2ccc(=O)oc2c1`, for which the “P-gp inhibition (active/not active)” value in the experiment listed under Homo sapiens [4] is “inactive”. Moreover, the half-inhibitory concentration (IC50) in the experiment on LoVo [1] stood at 3.5 µM; in experiment [2], 1.8 µM. Further, in experiment [5], the “Ratio IC50” value is 2. The result with LoVo [6], in the experiment on LoVo [7], in the experiment on LoVo/DX [8], with LoVo/DX [9], in the experiment on LoVo/DX [10] and in the experiment with LoVo [11] was Active. The result in the experiment with LoVo/DX [12] and in the experiment filed under Homo sapiens [15] was Active. In the experiment on LoVo [13], the Activity was found to be 72%. The “fold change (FC)” value in experiment [14] is given as 3. In addition, the “P-gp inhibition (active/not active)” value in the experiment filed under Homo sapiens [3] was “Active”.

On to `C/C(C#CCN1CCN(Cc2ccccc2)CC1)=C\COc1ccc2ccc(=O)oc2c1`, for which the IC50 worked out at 67.6 µM with LoVo [1] and 19.6 µM in experiment [2]. For the same molecule, in the experiment listed under Homo sapiens [3], the “P-gp inhibition (active/not active)” value is “Active”.

In the case of `C/C(C#CCN1CCCCC1)=C\COc1ccc2ccc(=O)oc2c1`, the IC50 in the experiment with LoVo [1] came to 62 µM; in experiment [2], 33 µM. In addition, the “P-gp inhibition (active/not active)” value in the experiment listed under Homo sapiens [3] is “Active”.

With `C/C(C#CCN1CCN(C(c2ccc(F)cc2)c2ccc(F)cc2)CC1)=C\COc1ccc2ccc(=O)oc2c1`, the “P-gp inhibition (active/not active)” value in the experiment filed under Homo sapiens [4] and in the experiment filed under Homo sapiens [3] was “Active” in each case. Also, the IC50 with LoVo [1] was 47 µM; in experiment [2], 60 µM. The result in the experiment listed under Homo sapiens [15] was Active.

Take `C#C/C(C)=C/COc1ccc2ccc(=O)oc2c1`: the IC50 in the experiment on LoVo [1] was found to be 48 µM; in [2] it was 71.5 µM. The “P-gp inhibition (active/not active)” value in the experiment filed under Homo sapiens [3] was “inactive”.

As to `COc1ccc(CCN(C)CCCC(C#N)(c2ccc(OC)c(OC)c2)C(C)C)cc1OC` (stereo not given), in the experiment listed under Homo sapiens [15], the result was Active.

Take `COc1ccc(CCN(C)CC#C/C(C)=C/COc2ccc3ccc(=O)oc3c2)cc1OC`: the “P-gp inhibition (active/not active)” value in the experiment listed under Homo sapiens [4] and in the experiment filed under Homo sapiens [3] was “Active” in each case. The figures for the IC50 (in the experiment on LoVo [1]; in experiment [2]) were 40 µM and 15.4 µM, respectively. Further, the fold change (FC) in the experiment listed under Homo sapiens [16] is 10. Further, the result in the experiment listed under Homo sapiens [15] was inactive.

On to `C/C(C#CCN1CCN(c2ccccc2)CC1)=C\COc1ccc2ccc(=O)oc2c1`, for which the IC50 was found to be 41 µM with LoVo [1] and 12 µM in [2]. Besides, the “P-gp inhibition (active/not active)” value in the experiment filed under Homo sapiens [3] is “Active”.

For the molecule `C/C(C#CCN1CCC(n2c(=O)[nH]c3ccccc32)CC1)=C\COc1ccc2ccc(=O)oc2c1`, the “P-gp inhibition (active/not active)” value in the experiment listed under Homo sapiens [4] and in the experiment filed under Homo sapiens [3] was “Active” in each case. The half-inhibitory concentration (IC50) turned out to be 2.5 µM with LoVo [1] and 5 µM in [2]. Besides, in experiment [17], the “Ratio IC50” value worked out at 2. In addition, the outcome with LoVo [6], in the experiment on LoVo/DX [10], with LoVo [11], with LoVo/DX [12], in the experiment on LoVo/DX [21] and in the experiment filed under Homo sapiens [15] was Active. Also, the Activity entry with LoVo [18] was “Dose-dependent effect”; in the experiment with LoVo/DX [19] it was “Dose-dependent effect”; in the experiment with LoVo [20], “Dose-dependent effect”; in the experiment on LoVo [13], 19%.

As to `COc1cc2c(cc1OC)CN(CC#C/C(C)=C/COc1ccc3ccc(=O)oc3c1)CC2`, the “P-gp inhibition (active/not active)” value in the experiment filed under Homo sapiens [4] and in the experiment listed under Homo sapiens [3] was “Active” throughout. Also, the IC50 turned out to be 10.7 µM in the experiment on LoVo [1] and 10.6 µM in [2]. Besides, the outcome in the experiment with LoVo [6], in the experiment on LoVo/DX [10], in the experiment on LoVo [11], with LoVo/DX [12] and with LoVo/DX [21] was Active. The Activity result is “Dose-dependent effect” with LoVo/DX [22], “Dose-dependent effect” with LoVo [20] and 39% with LoVo [13]. The result in the experiment filed under Homo sapiens [15] was inactive.
